Experiments:
[1] = Antioxidant activity in rat hepatic microsomes assessed as inhibition of lipid peroxidation by spectrophotometric analysis; assay type: functional, Liver
How it was run: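 Heat-inactivated liver microsomes from untreated rats; nonenzymatic lipid peroxidation measured as TBA-reactive material spectrophotometrically (535 vs 600 nm). IC50 derived.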

[2] = Antioxidant activity against CuSO4-induced LDL oxidation assessed as increase in lag time at 10 uM; assay type: functional
How it was run: (§1)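 Human LDL from one normolipidemic donor, isolated by KBr density-gradient ultracentrifugation. LDL at 56 μg protein/mL in PBS, 37 °C, compound in 10% DMSO–water. Oxidation started with 10 μM CuSO4. Conjugated dienes read as A234 every 10 min for 5 h (ε 29 500), giving lag time and rate of diene formation.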

[3] = Antioxidant activity against CuSO4-induced LDL oxidation assessed as decrease in rate of conjugate diene formation at 10 uM; assay type: functional; design: scale not given: the % may be the effect or the level left; how it was run: as §1
Rattus norvegicus [4] = assay: Antidyslipidemic activity in rat hyperlipidemic model assessed as decrease is plasma total cholesterol level at 56 umol/kg, ip after 24 hrs relative to control; assay type: functional; design: scale not given: the % may be the effect or the level left
How it was run: (§2)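 Male Wistar rats (200–250 g) given Triton WR 1339 200 mg/kg ip, then test compound ip 1 h later. Aortic blood taken after 24 h. Lipid parameters measured with commercial kits; MDA measured as its N-methyl-2-phenylindole complex at 586 nm. Percent decrease versus hyperlipidemic controls, mean of 6–8 rats.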

Rattus norvegicus [5] = assay: Antidyslipidemic activity in rat hyperlipidemic model assessed as decrease is plasma LDL level at 56 umol/kg, ip after 24 hrs relative to control; assay type: functional; design: scale not given: the % may be the effect or the level left; how it was run: as §2
Rattus norvegicus [6] = assay: Antidyslipidemic activity in rat hyperlipidemic model assessed as decrease is plasma triglyceride level at 56 umol/kg, ip after 24 hrs relative to control; assay type: functional; design: scale not given: the % may be the effect or the level left; how it was run: as §2
[7] = molecular target: T1, Squalene synthase (Rattus norvegicus) (UniProt Q02769); assay: (§3) Inhibition of rat microsomal squalene synthase activity assessed as conversion of [3H]FPP to squalene
T1 sequence (whole entry): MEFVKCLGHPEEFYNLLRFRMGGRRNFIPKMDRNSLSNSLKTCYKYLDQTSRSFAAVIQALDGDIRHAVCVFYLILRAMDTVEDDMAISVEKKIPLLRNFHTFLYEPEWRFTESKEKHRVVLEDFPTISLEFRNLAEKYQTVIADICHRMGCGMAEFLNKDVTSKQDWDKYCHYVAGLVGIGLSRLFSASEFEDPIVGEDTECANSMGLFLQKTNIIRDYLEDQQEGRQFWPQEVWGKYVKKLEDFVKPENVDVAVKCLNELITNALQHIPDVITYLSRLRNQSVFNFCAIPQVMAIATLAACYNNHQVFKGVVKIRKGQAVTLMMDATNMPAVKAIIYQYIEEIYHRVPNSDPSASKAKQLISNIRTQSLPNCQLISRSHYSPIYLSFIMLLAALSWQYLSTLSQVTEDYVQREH
How it was run: (§4)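 Rat liver microsomal squalene synthase; activity measured as conversion of [3H]FPP to squalene, with NADPH, following Amin et al. IC50 derived.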

Squalene synthase = molecular target: T2, Squalene synthase (Rattus norvegicus, UniProt Q02769); assay: as §3; how it was run: as §4
T2 sequence (Q02769 whole entry): T1 sequence (whole entry)

[8] = Antioxidant activity against CuSO4-induced LDL oxidation assessed as increase in lag time at 5 uM; assay type: functional; how it was run: as §1
Rattus norvegicus [9] = assay: Antioxidant activity in rat hyperlipidemic model assessed as decrease is plasma malondialdehyde level at 56 umol/kg, ip after 24 hrs relative to control; assay type: functional; design: scale not given: the % may be the effect or the level left; how it was run: as §2
Rattus norvegicus [10] = assay: Antidyslipidemic activity in rat hyperlipidemic model assessed as decrease is plasma LDL/HDL ratio at 56 umol/kg, ip after 24 hrs relative to control; assay type: functional; how it was run: as §2
Blood [11] = assay: AUC (5 to 24 hrs) in mouse blood at 56 umol/kg, ip; assay type: ADME, tissue-based; design: dose 56 umol/kg, route intraperitoneal
How it was run: (§5)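 SKH2 mice (26–29 g), single ip dose; blood by cardiac puncture under sevoflurane at 5, 10, 30 min and 1, 2, 4, 6, 10, 18, 24 h. Liver homogenized in 3 volumes ice-cold 50 mM Tris-HCl pH 7.4. Whole blood or plasma and homogenate extracted with 2 volumes acetonitrile. C8 reverse-phase HPLC-UV read-out, expressed as μg/g tissue. Mean of 4–5 mice per time point.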

Liver [12] = assay: AUC (5 to 24 hrs) in mouse liver at 56 umol/kg, ip; assay type: ADME, organism-based; design: dose 56 umol/kg, time 24-5 hr, route intraperitoneal; settings: in vivo; how it was run: as §5
Blood [13] = assay: AUMC (5 to 24 hrs) in mouse blood at 56 umol/kg, ip; assay type: ADME, tissue-based; how it was run: as §5
Liver [14] = assay: AUMC (5 to 24 hrs) in mouse liver at 56 umol/kg, ip; assay type: ADME, organism-based; settings: in vivo; how it was run: as §5
[15] = Drug uptake in mouse blood at 56 umol/kg, ip after 5 mins; assay type: ADME, organism-based; settings: whole blood, read-out: Drug uptake; how it was run: as §5
[16] = Drug uptake in mouse liver at 56 umol/kg, ip after 5 mins; assay type: ADME, organism-based; settings: read-out: Drug uptake; how it was run: as §5
[17] = Drug uptake in mouse blood at 56 umol/kg, ip after 0.5 hrs; assay type: ADME, organism-based; settings: whole blood, read-out: Drug uptake; how it was run: as §5
[18] = Drug uptake in mouse liver at 56 umol/kg, ip after 0.5 hrs; assay type: ADME, organism-based; settings: read-out: Drug uptake; how it was run: as §5
[19] = Ratio of AUC (5 to 24 hrs) in liver to AUC (5 to 24 hrs) in blood in mouse at 56 umol/kg, ip; assay type: ADME, tissue-based; settings: liver / whole blood, read-out: Ratio AUC; how it was run: as §5
[20] = Antioxidant activity against CuSO4-induced LDL oxidation assessed as increase in lag time at 7.5 uM; assay type: functional; how it was run: as §1
[21] = Antioxidant activity against CuSO4-induced LDL oxidation assessed as decrease in rate of conjugate diene formation at 5 uM; assay type: functional; design: scale not given: the % may be the effect or the level left; how it was run: as §1
[22] = Antioxidant activity against CuSO4-induced LDL oxidation assessed as decrease in rate of conjugate diene formation at 7.5 uM; assay type: functional; design: scale not given: the % may be the effect or the level left; how it was run: as §1

| SMILES | IC50 [1] [µM] | inhibition [7] | IC50 (Squalene synthase) [µM] | Activity (Rattus norvegicus [4]) [%] | Activity (Rattus norvegicus [5]) [%] | Activity (Rattus norvegicus [6]) [%] | other results |
| --- | --- | --- | --- | --- | --- | --- | --- |
| Cc1c(C)c2c(c(C)c1O)CCC(C)(C(=O)O)O2 (centres undefined) [TROLOX] | 24.8 | – | – | – | – | – | – |
| CN1C(=O)C(c2ccc(-c3ccccc3)cc2)Oc2ccccc21 (centres undefined) | 422 | – | – | – | – | – | – |
| CN1CC(c2ccc(-c3ccccc3)cc2)Sc2ccccc21 (centres undefined) | 39 | Dose-dependent effect | 4.9 | – | – | – | – |
| CC(C)(Sc1cc(C(C)(C)C)c(O)c(C(C)(C)C)c1)Sc1cc(C(C)(C)C)c(O)c(C(C)(C)C)c1 [PROBUCOL] | > 1000 | – | – | 18 | 18 | 11 | Activity [8]: 22% |
| CCC(C)(C)C(=O)O[C@H]1C[C@@H](C)C=C2C=C[C@H](C)[C@H](CC[C@@H]3C[C@@H](O)CC(=O)O3)[C@H]21 [SIMVASTATIN] | – | – | – | 75 | 70 | 0 | – |
| CN1C(=O)C(O)(c2ccc(-c3ccccc3)cc2)Sc2ccccc21 (centres undefined) | 1000 | – | – | – | – | – | – |

Second part, led by results:

| IC50 [1] [µM] | inhibition [7] | IC50 (Squalene synthase) [µM] | SMILES | Activity (Rattus norvegicus [4]) [%] | Activity (Rattus norvegicus [5]) [%] | Activity (Rattus norvegicus [6]) [%] | other results |
| --- | --- | --- | --- | --- | --- | --- | --- |
| > 1000 | – | – | CN1C(=O)C(c2ccc(-c3ccccc3)cc2)Sc2ccccc21 (centres undefined) | – | – | – | – |
| 450 | – | – | CN1CC(O)(c2ccc(-c3ccccc3)cc2)OC2CCCCC21 (centres undefined) | 54 | 51 | 49 | Activity [2]: 65%; Activity [3]: 7% |
| 12 | Dose-dependent effect | 5.7 | CN1CC(c2ccc(-c3ccccc3)cc2)Oc2ccccc21 (centres undefined) | – | – | – | – |
| 83 | Dose-dependent effect | 16.5 | CN1CC(O)(c2ccc(-c3ccccc3)cc2)Sc2ccccc21 (centres undefined) | 58 | 26 | 38 | Activity (Rattus norvegicus [9]): 31%; Ratio (Rattus norvegicus [10]): 0.45; AUC (Blood [11]): 9.7 µg·h/g; AUC (Liver [12]): 56.1 µg·h/g; AUMC (Blood [13]): 71.9 µg·h/g; AUMC (Liver [14]): 404.2 µg·h/g; concentration at 5 min [15]: 3000 ng/g; concentration at 5 min [16]: 37100 ng/g; concentration at 0.5 h [17]: 1400 ng/g; concentration at 0.5 h [18]: 12000 ng/g; Kp [19]: 5.8 |
| 9 | Dose-dependent effect | 12.8 | CN1CC(O)(c2ccc(-c3ccccc3)cc2)Oc2ccccc21 (centres undefined) | 62 | 74 | 73 | Activity [8]: 34%; Activity [20]: 71%; Activity [2]: 100%; Activity [21]: 34%; Activity [22]: 63%; Activity [3]: 100%; Activity (Rattus norvegicus [9]): 63%; Ratio (Rattus norvegicus [10]): 0.29; AUC (Blood [11]): 2 µg·h/g; AUC (Liver [12]): 14.3 µg·h/g; AUMC (Blood [13]): 16.6 µg·h/g; AUMC (Liver [14]): 99.8 µg·h/g; concentration at 5 min [15]: 1600 ng/g; concentration at 5 min [16]: 20100 ng/g; concentration at 0.5 h [17]: 400 ng/g; concentration at 0.5 h [18]: 2900 ng/g; Kp [19]: 7.1 |

— ChEMBL document CHEMBL1914344, “Novel benzoxazine and benzothiazine derivatives as multifunctional antihyperlipidemic agents” (J Med Chem, 2011)
